Data reported in ChEMBL document CHEMBL3297654, “Synthesis, antimicrobial and cytotoxic activities, and structure-activity relationships of gypsogenin derivatives against human cancer cells” (Eur J Med Chem, 2014).
Converted amounts (≈) assume the structure as drawn. The source made the active and inactive calls. No cut-off for these calls is given here.

Key:
Bacillus cereus [1] = test: Antimicrobial activity against Bacillus cereus ATCC 11778 for 24 hrs by microdillution method; format: functional; conditions: ATCC 11778, 24 h
Procedure, shortened: (§1)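 Broth microdilution. Compound is dissolved in DMSO (2 mg/mL) and diluted in Mueller Hinton broth as two-fold serial dilutions from 256 to 0.125 µg/mL. Bacteria are pre-grown in nutrient broth at 30 °C, and the final inoculum is about 10^6 cfu/mL. Tests are incubated 37 °C for 24 h. MIC is the lowest concentration giving complete inhibition. Streptomycin is the positive control.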

Staphylococcus aureus = test: Antimicrobial activity against Staphylococcus aureus ATCC 25923 assessed as zone of inhibition at 30 uL for 24 hrs at 37 degC by disk diffusion test; format: functional, organism-based
Procedure, shortened: (§2)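 Compound (30 µL of a fresh 1000 µg/mL DMSO stock) goes into a 6 mm well cut in Mueller Hinton agar inoculated with 0.1 mL broth culture adjusted to 0.5 McFarland (about 1×10^8 cells/mL). Plates are incubated 24 h at 37 °C, then zone of inhibition diameter is measured in mm.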

HeLa [2] = test: Induction of apoptosis in human HeLa cells at 20 uM after 48 hrs by Hoechst 33258/propidium iodide staining based phase contrast microscopic analysis; format: functional
Procedure, shortened: (§3)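 Cells in 48-well plates treated with 0.5, 10, 20 or 40 µM for 24 and 48 h. Values are read at 48 h, 20 µM for test agents and 0.5 µM for controls. Staining is Hoechst 33258/propidium iodide double staining with fluorescence microscopy. Blue nuclei are viable or early-to-mid apoptotic, and pink nuclei are late apoptotic or necrotic. Apoptosis and necrosis are scored from chromatin condensation as % of cells. Cells are grown at 37 °C in 5% CO2 in RPMI, DMEM or McCoy's 5A with 10–15% heat-inactivated FCS.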

Candida tropicalis = test: Antimicrobial activity against Candida tropicalis assessed as zone of inhibition at 30 uL for 24 hrs at 30 degC by disk diffusion test; format: functional, organism-based
Procedure, shortened: (§4)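 Agar well diffusion on Mueller Hinton agar seeded with 0.1 mL broth culture (18–24 h), adjusted to 0.5 McFarland (about 1×10^8 bacteria or 1×10^6 yeast cells/mL). A 6 mm well is filled with 30 µL of compound from a fresh 1000 µg/mL DMSO stock. Plates are held at 30 °C for 24 h and inhibition zone diameter is read in mm.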

HT-29 [3] = test: Induction of apoptosis in human HT-29 cells at 20 uM after 48 hrs by Hoechst 33258/propidium iodide staining based phase contrast microscopic analysis; format: functional; procedure, shortened: as §3
Enterococcus faecalis = test: Antimicrobial activity against Enterococcus faecalis ATCC 29212 assessed as zone of inhibition at 30 uL for 24 hrs at 37 degC by disk diffusion test; format: functional, organism-based; procedure, shortened: as §2
Bacillus cereus [4] = test: Antimicrobial activity against Bacillus cereus ATCC 11778 assessed as zone of inhibition at 30 uL for 24 hrs at 30 degC by disk diffusion test; format: functional; procedure, shortened: as §4
SAOS-2 [5] = test: Induction of apoptosis in human Saos2 cells at 20 uM after 48 hrs by Hoechst 33258/propidium iodide staining based phase contrast microscopic analysis; format: functional; procedure, shortened: as §3
HL-60 [6] = test: Induction of apoptosis in human HL60 cells at 20 uM after 48 hrs by Hoechst 33258/propidium iodide staining based phase contrast microscopic analysis; format: functional; procedure, shortened: as §3
Saccharomyces cerevisiae = test: Antimicrobial activity against Saccharomyces cerevisiae ATCC 9763 assessed as zone of inhibition at 30 uL for 24 hrs at 30 degC by disk diffusion test; format: functional, organism-based; procedure, shortened: as §4
HeLa [7] = test: Antiproliferative activity against human HeLa cells after 24 and 72 hrs by MTT assay; format: functional, cell-based
Procedure, shortened: (§5)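 ATCC human cell lines are kept in RPMI, DMEM or McCoy's 5A with 10–15% heat-inactivated FCS at 37 °C and 5% CO2. They are seeded at 1×10^4–1×10^5 cells/mL in 48-well plates and exposed to 0.5, 10, 20 or 40 µM. Viability is read by MTT (590 nm) at 24 and 72 h. Growth is expressed relative to untreated cells and IC50 is fitted, in triplicate.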

Candida albicans = test: Antimicrobial activity against Candida albicans ATCC 10231 assessed as zone of inhibition at 30 uL for 24 hrs at 30 degC by disk diffusion test; format: functional, organism-based; procedure, shortened: as §4
HL-60 [8] = test: Antiproliferative activity against human HL60 cells after 24 and 72 hrs by MTT assay; format: functional, cell-based; procedure, shortened: as §5
MCF7 [9] = test: Antiproliferative activity against human MCF7 cells after 24 and 72 hrs by MTT assay; format: functional, cell-based; procedure, shortened: as §5
Klebsiella pneumoniae = test: Antimicrobial activity against Klebsiella pneumoniae ATCC 13882 assessed as zone of inhibition at 30 uL for 24 hrs at 37 degC by disk diffusion test; format: functional, organism-based; procedure, shortened: as §2
Cyberlindnera jadinii = test: Antimicrobial activity against Candida utilis ATCC 9950 assessed as zone of inhibition at 30 uL for 24 hrs at 30 degC by disk diffusion test; format: functional, organism-based; procedure, shortened: as §4
Caco-2 [10] = test: Antiproliferative activity against human Caco2 cells after 24 and 72 hrs by MTT assay; format: functional, cell-based; procedure, shortened: as §5
Micrococcus luteus = test: Antimicrobial activity against Micrococcus luteus ATCC 9341 assessed as zone of inhibition at 30 uL for 24 hrs at 30 degC by disk diffusion test; format: functional, organism-based; procedure, shortened: as §4
Escherichia coli = test: Antimicrobial activity against Escherichia coli ATCC 25922 assessed as zone of inhibition at 30 uL for 24 hrs at 37 degC by disk diffusion test; format: functional, organism-based; procedure, shortened: as §2
HL-60 [11] = test: Induction of necrosis in human HL60 cells at 20 uM after 48 hrs by Hoechst 33258/propidium iodide staining based phase contrast microscopic analysis; format: functional; procedure, shortened: as §3
Proteus vulgaris = test: Antimicrobial activity against Proteus vulgaris ATCC 33420 assessed as zone of inhibition at 30 uL for 24 hrs at 37 degC by disk diffusion test; format: functional, organism-based; procedure, shortened: as §2
[12] = Antiproliferative activity against human Saos2 cells after 24 and 72 hrs by MTT assay; format: functional, cell-based; conditions: SAOS-2; procedure, shortened: as §5
[13] = test system: Staphylococcus epidermidis; test: Antimicrobial activity against Staphylococcus epidermidis ATCC 12228 assessed as zone of inhibition at 30 uL for 24 hrs at 37 degC by disk diffusion test; format: functional, organism-based; procedure, shortened: as §2
Bacillus thuringiensis [14] = test: Antimicrobial activity against Bacillus thuringiensis assessed as zone of inhibition at 30 uL for 24 hrs at 30 degC by disk diffusion test; format: functional; procedure, shortened: as §4
Caco-2 [15] = test: Induction of apoptosis in human Caco2 cells at 20 uM after 48 hrs by Hoechst 33258/propidium iodide staining based phase contrast microscopic analysis; format: functional; procedure, shortened: as §3
HT-29 [16] = test: Induction of necrosis in human HT-29 cells at 20 uM after 48 hrs by Hoechst 33258/propidium iodide staining based phase contrast microscopic analysis; format: functional; procedure, shortened: as §3
Bacillus thuringiensis [17] = test: Antimicrobial activity against Bacillus thuringiensis for 24 hrs by microdillution method; format: functional; procedure, shortened: as §1
Salmonella typhimurium = test: Antimicrobial activity against Salmonella typhimurium ATCC 14028 assessed as zone of inhibition at 30 uL for 24 hrs at 37 degC by disk diffusion test; format: functional, organism-based; conditions: Salmonella enterica subsp. enterica serovar Typhimurium; procedure, shortened: as §2
HeLa [18] = test: Induction of necrosis in human HeLa cells at 20 uM after 48 hrs by Hoechst 33258/propidium iodide staining based phase contrast microscopic analysis; format: functional; procedure, shortened: as §3
Pseudomonas aeruginosa = test: Antimicrobial activity against Pseudomonas aeruginosa ATCC 35032 assessed as zone of inhibition at 30 uL for 24 hrs at 37 degC by disk diffusion test; format: functional, organism-based; procedure, shortened: as §2
MCF7 [19] = test: Induction of apoptosis in human MCF7 cells at 20 uM after 48 hrs by Hoechst 33258/propidium iodide staining based phase contrast microscopic analysis; format: functional; procedure, shortened: as §3
MCF7 [20] = test: Induction of necrosis in human MCF7 cells at 20 uM after 48 hrs by Hoechst 33258/propidium iodide staining based phase contrast microscopic analysis; format: functional; procedure, shortened: as §3
Nakaseomyces glabratus = test: Antimicrobial activity against Candida glabrata assessed as zone of inhibition at 30 uL for 24 hrs at 30 degC by disk diffusion test; format: functional, organism-based; procedure, shortened: as §4
Bacillus subtilis [21] = test: Antimicrobial activity against Bacillus subtilis ATCC 6633 assessed as zone of inhibition at 30 uL for 24 hrs at 30 degC by disk diffusion test; format: functional; procedure, shortened: as §4
Caco-2 [22] = test: Induction of necrosis in human Caco2 cells at 20 uM after 48 hrs by Hoechst 33258/propidium iodide staining based phase contrast microscopic analysis; format: functional; procedure, shortened: as §3
Bacillus subtilis [23] = test: Antimicrobial activity against Bacillus subtilis ATCC 6633 for 24 hrs by microdillution method; format: functional; conditions: ATCC 6633, 24 h; procedure, shortened: as §1
SAOS-2 [24] = test: Induction of necrosis in human Saos2 cells at 20 uM after 48 hrs by Hoechst 33258/propidium iodide staining based […] microscopic analysis; format: functional; procedure, shortened: as §3
HT-29 [25] = test: Antiproliferative activity against human HT-29 cells after 24 and 72 hrs by MTT assay; format: functional, cell-based; procedure, shortened: as §5

MIC (Bacillus cereus [1]): 128 mg/L (≈ 264 µM)
IC50 (HeLa [7]): 8.71 µM
IC50 (HL-60 [8]): 3.9 µM
IC50 (MCF7 [9]): 7.5 µM
IC50 (Caco-2 [10]): 28.1 µM
MIC (Bacillus thuringiensis [17]): 128 mg/L (≈ 264 µM)
MIC (Bacillus subtilis [23]): 64 mg/L (≈ 132 µM)
IC50 (HT-29 [25]): 10.9 µM
SMILES: CC1(C)CC[C@]2(C(=O)O)CC[C@]3(C)C(=CC[C@@H]4[C@@]5(C)CC[C@H](O)[C@@](C)(/C=N/O)[C@@H]5CC[C@]43C)[C@@H]2C1
diameter of the inhibition zone (DIZ) (Staphylococcus aureus): inactive
Activity (HeLa [2]): 26%
diameter of the inhibition zone (DIZ) (Candida tropicalis): inactive
Activity (HT-29 [3]): 27%
diameter of the inhibition zone (DIZ) (Enterococcus faecalis): inactive
diameter of the inhibition zone (DIZ) (Bacillus cereus [4]): 9 mm
Activity (SAOS-2 [5]): 27%
Activity (HL-60 [6]): 30%
diameter of the inhibition zone (DIZ) (Saccharomyces cerevisiae): inactive
diameter of the inhibition zone (DIZ) (Candida albicans): inactive
diameter of the inhibition zone (DIZ) (Klebsiella pneumoniae): inactive
diameter of the inhibition zone (DIZ) (Cyberlindnera jadinii): inactive
diameter of the inhibition zone (DIZ) (Micrococcus luteus): inactive
diameter of the inhibition zone (DIZ) (Escherichia coli): inactive
Activity (HL-60 [11]): 3%
diameter of the inhibition zone (DIZ) (Proteus vulgaris): inactive
IC50 [12]: 7.93 µM
diameter of the inhibition zone (DIZ) [13]: inactive
diameter of the inhibition zone (DIZ) (Bacillus thuringiensis [14]): 10 mm
Activity (Caco-2 [15]): 23%
Activity (HT-29 [16]): 0.7%
diameter of the inhibition zone (DIZ) (Salmonella typhimurium): inactive
Activity (HeLa [18]): 3%
diameter of the inhibition zone (DIZ) (Pseudomonas aeruginosa): inactive
Activity (MCF7 [19]): 26%
Activity (MCF7 [20]): 4%
diameter of the inhibition zone (DIZ) (Nakaseomyces glabratus): inactive
diameter of the inhibition zone (DIZ) (Bacillus subtilis [21]): 11 mm
Activity (Caco-2 [22]): 3%
Activity (SAOS-2 [24]): 3%
